# According to ChEMBL document CHEMBL1121717, “Tetrahydro-2-benzoxepins: a novel family of hypotensives” (1981):
# The source made the active and inactive calls. The calls are words filed in the database; no cut-off is given here.
# Key:
# Felis catus [1] = test: Effect of compound on heart rate was measured in baroreceptor denervated cats at time 5min, after iv administration of 1.0 mg/kg; type: functional
# Method in brief: (§1)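 Cats of either sex anesthetized i.p. with sodium diallylbarbituric acid (60 mg/kg) plus urethane (240 mg/kg), placed in stereotaxic frame, tracheal tube inserted; femoral artery cannulated for arterial pressure, femoral vein for drug. Sympathetic activity recorded from preganglionic splanchnic nerve. 1.0 mg/kg iv; n = 6 treated, n = 8 vehicle; MAP, HR and % SNA (0 min = 100) read at 0–60 min; mean ± error.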
# Felis catus [2] = test: Effect of compound on heart rate was measured in baroreceptor denervated cats at time 0min, after iv administration of 1.0 mg/kg; type: functional; method in brief: as §1
# Felis catus [3] = test: Effect of compound on heart rate was measured in baroreceptor denervated cats at time 40min, after iv administration of 1.0 mg/kg; type: functional; method in brief: as §1
# Rattus norvegicus [4] = test: Oral hypotensive activity of compound was tested in conscious rats after oral administration at 5 mg/Kg dose; -24/-9; type: functional, organism-based
# Rattus norvegicus [5] = test: Oral hypotensive activity of compound was tested in conscious rats after oral administration at 50 mg/Kg dose; -49/-52; type: functional, organism-based
# Felis catus [6] = test: Effect of compound on sympathetic nerve activity was measured in baroreceptor denervated cats at time 10min, after iv administration of 1.0 mg/kg; type: functional; method in brief: as §1
# Felis catus [7] = test: Effect of compound on sympathetic nerve activity was measured in baroreceptor denervated cats at time 40min, after iv administration of 1.0 mg/kg; type: functional; method in brief: as §1
# Felis catus [8] = test: Effect of compound on blood pressure was measured in baroreceptor denervated cats at time 20min, after iv administration of 1.0 mg/kg; type: functional; method in brief: as §1
# Felis catus [9] = test: Effect of compound on blood pressure was measured in baroreceptor denervated cats at time 60min, after iv administration of 1.0 mg/kg; type: functional; method in brief: as §1
# Felis catus [10] = test: Effect of compound on blood pressure was measured in baroreceptor denervated cats at time 0 min, after iv administration of 1.0 mg/kg; type: functional; method in brief: as §1
# Felis catus [11] = test: Effect of compound on heart rate was measured in baroreceptor denervated cats at time 10min, after iv administration of 1.0 mg/kg; type: functional; method in brief: as §1
# Felis catus [12] = test: Effect of compound on blood pressure was measured in baroreceptor denervated cats at time 5min, after iv administration of 1.0 mg/kg; type: functional; method in brief: as §1
# Felis catus [13] = test: Effect of compound on heart rate was measured in baroreceptor denervated cats at time 60min, after iv administration of 1.0 mg/kg; type: functional; method in brief: as §1
# Felis catus [14] = test: Effect of compound on blood pressure was measured in baroreceptor denervated cats at time 10min, after iv administration of 1.0 mg/kg; type: functional; method in brief: as §1
# Felis catus [15] = test: Effect of compound on sympathetic nerve activity was measured in baroreceptor denervated cats at time 0min, after iv administration of 1.0 mg/kg; type: functional; method in brief: as §1
# Felis catus [16] = test: Effect of compound on heart rate was measured in baroreceptor denervated cats at time 20min, after iv administration of 1.0 mg/kg; type: functional; method in brief: as §1
# Felis catus [17] = test: Effect of compound on sympathetic nerve activity was measured in baroreceptor denervated cats at time 60min, after iv administration of 1.0 mg/kg; type: functional; method in brief: as §1
# Felis catus [18] = test: Effect of compound on sympathetic nerve activity was measured in baroreceptor denervated cats at time 5min, after iv administration of 1.0 mg/kg; type: functional; method in brief: as §1
# Felis catus [19] = test: Effect of compound on sympathetic nerve activity was measured in baroreceptor denervated cats at time 20min, after iv administration of 1.0 mg/kg; type: functional; method in brief: as §1
# Felis catus [20] = test: Effect of compound on blood pressure was measured in baroreceptor denervated cats at time 40min, after iv administration of 1.0 mg/kg; type: functional; method in brief: as §1
smiles,measurement,setting,value
COc1cc2c(cc1OC)C(CCN1CCN(c3ccc(F)cc3)CC1)OCCC2.Cl (stereo not given),HR,Felis catus [1],229
same,HR,Felis catus [2],229
same,HR,Felis catus [3],231
same,Delta blood pressure,Rattus norvegicus [4],Active
same,Delta blood pressure,Rattus norvegicus [5],Active
same,SNA,Felis catus [6],76%
same,SNA,Felis catus [7],88%
same,MAP,Felis catus [8],95
same,MAP,Felis catus [9],109
same,MAP,Felis catus [10],131
same,HR,Felis catus [11],230
same,MAP,Felis catus [12],75
same,HR,Felis catus [13],232
same,MAP,Felis catus [14],85
same,SNA,Felis catus [15],100%
same,HR,Felis catus [16],230
same,SNA,Felis catus [17],96%
same,SNA,Felis catus [18],72%
same,SNA,Felis catus [19],86%
same,MAP,Felis catus [20],107
